Source: PubChem BioAssay
PP5 primary = PP5 (human) phosphatase inhibition | purified PP5c, OMFP substrate fluorescence | inhibition, % at 6.7 µM | hit rate 0.18% among 320,000 | AID 1987;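 active = inhibition above the campaign's mean inhibition across all tested compounds plus 3 SD, cut at about 9.5% in these data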;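 note: 0% = DMSO only and 100% = 100 µM cantharidin control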
Target sequence (P53041 whole entry, looked up): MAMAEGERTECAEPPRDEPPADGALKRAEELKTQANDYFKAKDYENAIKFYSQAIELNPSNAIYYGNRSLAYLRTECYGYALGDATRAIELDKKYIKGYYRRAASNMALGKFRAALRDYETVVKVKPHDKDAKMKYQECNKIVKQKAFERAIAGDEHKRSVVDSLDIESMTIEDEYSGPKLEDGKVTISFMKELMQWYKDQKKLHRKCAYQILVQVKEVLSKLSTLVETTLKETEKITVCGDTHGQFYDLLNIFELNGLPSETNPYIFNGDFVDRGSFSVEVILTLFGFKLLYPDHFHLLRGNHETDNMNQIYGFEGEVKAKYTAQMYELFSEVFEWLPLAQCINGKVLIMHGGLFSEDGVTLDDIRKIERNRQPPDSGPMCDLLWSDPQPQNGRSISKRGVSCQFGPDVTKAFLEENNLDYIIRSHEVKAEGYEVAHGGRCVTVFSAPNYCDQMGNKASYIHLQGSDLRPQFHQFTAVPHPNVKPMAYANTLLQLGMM
PP1 counter = counter-screen for PP5 inhibitors: inhibitors of human PP1-alpha; hit rate 0.9% among 320,000; inhibition, % at 6.7 µM; purified PP1alpha, OMFP fluorescence;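 active = inhibition above the mean inhibition of all tested compounds plus 3 SD, computed separately for each screening campaign, cut at about 15% in these data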
HIF act = HIF pathway transcriptional activation | activation, % at 7.5 µM (by protocol) | hit rate 0.32% among 300,000 | AID 1910 | U2OS HRE-luciferase reporter, luminescence; normalized: DMSO 0%, desferrioxamine 100%;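 active = mean activation of at least 10% of the iron chelator positive control signal, with at least half of replicates also reaching 10%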
DNA FID counter-1 = fluorescent intercalator displacement, NS3 helicase counter-screen; inhibition, % at 7.9 µM; DNA fluorescent intercalator displacement, fluorescence; AID 1845; hit rate 0.17% among 290,000;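 note: 0% = vehicle and 100% = reference compound; higher means more ethidium bromide displaced from hairpin DNA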
HCV NS3 hel inh = blocks Hepatitis C virus NS3 helicase unwinding; hit rate 0.56% among 290,000; AID 1800; inhibition, % at 10.9 µM; NS3 helicase DNA unwinding, Cy5 molecular beacon fluorescence;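 active = inhibition above the mean of all tested compounds plus 3 SD, set per campaign, cut at about 35% in these data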;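 note: 0% = DMSO wells and 100% = thioflavine S control wells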
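Assay system: hepatitis C virus NS3 helicase domain fragment enzyme. Also added: annealed dual-labelled DNA beacon duplex, ATP-started. Timing: 1 h reaction at 25 °C, ATP-initiated. Technique: Cy5 fluorescence at 0 and 60 min, beacon hairpin quenching. Evaluation: % inhibition of unwinding. Replication: one well per compound.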
NS3 hel confirm = confirmation of Hepatitis C virus NS3 helicase inhibitors; shares compounds with HCV NS3 hel inh; NS3 helicase DNA unwinding, Cy5 molecular beacon fluorescence; inhibition, % at 10.9 µM; hit rate 31% among 1,600; AID 1943;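 active = inhibition above the mean of all tested compounds plus 3 SD, cutoff set per campaign, cut at about 36% in these data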
DNA FID counter-2 = displaces DNA intercalator in HCV helicase counter-screen; DNA fluorescent intercalator displacement, fluorescence; hit rate 4% among 1,600; AID 1945; shares compounds with HCV NS3 hel inh; inhibition, % at 7.9 µM;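 note: 0% = vehicle and 100% = reference compound; higher means more displacement of ethidium bromide from the DNA hairpin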
FID counter DR = displaces fluorescent intercalator from DNA, HCV helicase counter-screen; IC50, µM; 120 tested, under 10 active; shares compounds with HCV NS3 hel inh; AID 2172; fluorescent intercalator displacement from DNA, fluorescence; call rule not given here
An asterisk follows results filed as active. Shown are actives, neighbours in structure and some others; about 1.9% of the full set was active somewhere. Cut-off read from the data, not from the text of the source, unless noted: active = inhibition above about 37%; inactive = the rest.

Cc1c(C(=O)O)sc2nc(/C=C/c3cccc(F)c3)[nH]c(=O)c12 was read as PP5 primary -5, PP1 counter -6, HIF act -11, DNA FID counter-1 -17, HCV NS3 hel inh 63*, NS3 hel confirm -12 and DNA FID counter-2 11.
For CC(C)N1C(=O)CC(Nc2cccc3cccc(N)c23)C1=O (stereo not given) the results were DNA FID counter-1 -8, HCV NS3 hel inh 40*, NS3 hel confirm -15 and DNA FID counter-2 10.
`CC1=C(C#N)c2nc(N)c(C#N)c(C)c2/C1=C\c1ccc(C)cc1` gave PP5 primary -1, PP1 counter -2, HIF act 0, DNA FID counter-1 -8 and HCV NS3 hel inh 11.
For O=C(O)CCc1ccc(-c2ccc(Cl)cc2)n1Cc1ccco1 the results were PP5 primary 1, PP1 counter -3, DNA FID counter-1 -24, HCV NS3 hel inh 36*, NS3 hel confirm 68* and DNA FID counter-2 -27.
`COCCn1c(C)cc(C2=NNC(=Nc3ccccc3F)SC2)c1C` gave PP5 primary 1, PP1 counter 12, HIF act -7, DNA FID counter-1 -8 and HCV NS3 hel inh 1.
Cc1ccc(CNC(=O)c2cc(=O)c3ccc(C)cc3o2)cc1 was read as PP5 primary 1, PP1 counter -2, HIF act -1, DNA FID counter-1 -23 and HCV NS3 hel inh 3.
For COc1ccc(NC(=O)CSc2nc3nc(-c4cccs4)cc(C(F)(F)F)c3c(=O)[nH]2)c(OC)c1 the results were PP5 primary 1, PP1 counter -1, HIF act 0, DNA FID counter-1 -5 and HCV NS3 hel inh 17.
O=C(CCCN1C(=O)/C(=C/c2ccco2)SC1=S)Nc1ccccc1C(=O)O was read as PP5 primary -3, PP1 counter 7, HIF act 0, DNA FID counter-1 7, HCV NS3 hel inh 46*, NS3 hel confirm 73* and DNA FID counter-2 26.
Cc1ccc(C(=O)NN2CCOCC2)cc1 was read as PP5 primary -1, PP1 counter 1, HIF act 0, DNA FID counter-1 -1 and HCV NS3 hel inh -8.
`COc1ccc(NC(=O)C2(S(=O)(=O)c3ccc(C)cc3)CC2)cc1OC` gave PP5 primary 1, PP1 counter -1, HIF act -1, DNA FID counter-1 -17 and HCV NS3 hel inh -3.
Cc1ccc(C(=O)C2=C(O)C(=O)N(Cc3cccnc3)C2c2cccc(Oc3ccccc3)c2)o1 (stereo not given) was read as PP5 primary -1, PP1 counter 45*, HIF act -1, DNA FID counter-1 -66, HCV NS3 hel inh 45*, NS3 hel confirm 86*, DNA FID counter-2 -37 and FID counter DR >79.
Cc1cc(C(=O)N(C)CC(=O)Nc2ccc(F)c(F)c2F)no1 was read as PP5 primary 1, PP1 counter -5, HIF act 0, DNA FID counter-1 -4 and HCV NS3 hel inh 10.
Screening CCOC(=O)c1ccc(N=Cc2c(O)c3ccccc3oc2=O)cc1 returned PP5 primary 0, PP1 counter 9, HIF act -3, DNA FID counter-1 -11, HCV NS3 hel inh 41*, NS3 hel confirm -15 and DNA FID counter-2 -3.
Screening COc1cc(OC)cc(C(=O)Nc2sc3c(c2C(N)=O)CCC3)c1 returned PP5 primary 3, PP1 counter -4, HIF act 3, DNA FID counter-1 2 and HCV NS3 hel inh 2.
For Cc1cc(/C=N/NC(=O)C(O)(c2ccccc2)c2ccccc2)c(C)n1-c1cccc(C(=O)O)c1 the results were PP5 primary 0, PP1 counter 4, HIF act 0, DNA FID counter-1 -27, HCV NS3 hel inh 51*, NS3 hel confirm 72* and DNA FID counter-2 -37.
Screening COc1ccc(/C=N\NC(=O)c2ccccc2)cc1COc1ccc(F)cc1 returned PP5 primary 3, PP1 counter -10, HIF act 1, DNA FID counter-1 -32, HCV NS3 hel inh 46*, NS3 hel confirm -12 and DNA FID counter-2 -35.
Cc1ccc(C2=C(O)c3ccccc3C(=O)C2=O)cc1 was read as PP5 primary 2, PP1 counter 1, HIF act 0, DNA FID counter-1 3 and HCV NS3 hel inh 0.
Cc1c(OCC(=O)N[C@@H](Cc2ccccc2)C(=O)O)ccc2c3c(c(=O)oc12)CCC3 was read as PP5 primary 0, PP1 counter 0, HIF act 0, DNA FID counter-1 -17 and HCV NS3 hel inh 23.
`O=C(CSc1nc2cc([N+](=O)[O-])ccc2n1-c1ccccc1)NCc1ccc2c(c1)OCO2` gave PP5 primary -1, PP1 counter -4, HIF act 0, DNA FID counter-1 -24, HCV NS3 hel inh 40*, NS3 hel confirm 28 and DNA FID counter-2 4.
O=C1CC(c2ccco2)CC(O)=C1C=Nc1cc(Cl)ccc1O (stereo not given) was read as PP5 primary -1, PP1 counter 5, HIF act -1, DNA FID counter-1 -12, HCV NS3 hel inh 42*, NS3 hel confirm 1 and DNA FID counter-2 13.
For COc1ccc(Cl)cc1NC(=O)C1CC(c2ccccc2O)=NO1 (stereo not given) the results were PP5 primary 0, PP1 counter -3, HIF act 0, DNA FID counter-1 0 and HCV NS3 hel inh -5.
`CN(Cc1nc(-c2cccs2)no1)CC1COCCO1` (stereo not given) gave PP5 primary 0, PP1 counter 2, HIF act 1, DNA FID counter-1 -3 and HCV NS3 hel inh -2.
For CCOc1ccc(-n2c(N)c(-c3nc4ccccc4n3C)c3nc4ccccc4nc32)cc1 the results were PP5 primary 0, PP1 counter 0, HIF act 0, DNA FID counter-1 -2 and HCV NS3 hel inh -4.
Screening Cc1onc(-c2ccccc2)c1C(=O)N/N=C/c1ccco1 returned PP5 primary 1, PP1 counter 0, HIF act 0, DNA FID counter-1 -24, HCV NS3 hel inh 40*, NS3 hel confirm -12 and DNA FID counter-2 -8.
Cc1cc(/C=N/NC(=O)C(O)(c2ccccc2)c2ccccc2)c(C)n1-c1ccc(C(=O)O)cc1 was read as PP5 primary 1, PP1 counter 4, HIF act 0, DNA FID counter-1 -21, HCV NS3 hel inh 39*, NS3 hel confirm 31 and DNA FID counter-2 -24.
For Cc1ccc(/C=C2/SC(=O)NC2=S)o1 the results were DNA FID counter-1 -5, HCV NS3 hel inh 53*, NS3 hel confirm 38* and DNA FID counter-2 17.
CC(CN1CCCCC1)OC(=O)c1ccco1 (stereo not given) was read as PP5 primary 0, PP1 counter 1, HIF act -1, DNA FID counter-1 -5 and HCV NS3 hel inh 5.
